Activity calls are given as the source filed them. No cut-off for these calls is given here.
Experiments:
KOPN-8 [1] = assay: Induction of apoptosis in human KOPN8 cells at 10 uM by Annexin V-FITC and propidium iodide staining based flow cytometry; assay type: functional, cell-based; conditions: TDE = time-dependent effect
How it was run: (§1)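 KOPN-8 cells were plated at 1.00 × 10^6 per plate and held 12 h at 37 °C, then treated 24 h; positive control 2 μM staurosporine, vehicle DMSO. Cells were stained with Annexin V-FITC and PI and analysed by flow cytometry (FACSCalibur). Profiles are representative of three independent biological replicates.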

[2] = Stability in CH3CN assessed as micheal adduct formation by measuring intact compound incubated for 16 hrs in presence of NAC by LC-MS analysis; assay type: physicochemical
[3] = Stability in CH3CN assessed as micheal adduct formation by measuring intact compound incubated for 16 hrs in presence of glutathione by LC-MS analysis; assay type: physicochemical
MDA-MB-231 [4] = assay: Antiproliferative activity against human MDA-MB-231 cells assessed as reduction in cell viability at >10 uM after 48 hrs by propidium iodide staining based fluorescence assay; assay type: functional
How it was run: (§2)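 MDA-MB-231 and SUM149 seeded at 6 × 10^4 to 2 × 10^5 cells/well, cultured 24 h, then exposed for 48 h. Cells fixed in cold methanol, stained with 0.4% propidium iodide, fluorescence imaged. Viability expressed as percent surviving cells relative to vehicle wells.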

UoC-B1 = assay: Antiproliferative activity against human UOCB1 cells assessed as reduction in cell viability at 1 to 10 uM by CellTiter-Glo assay; assay type: functional, cell-based
How it was run: (§3)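 CellTiter-Glo luminescent viability readout. Cells kept at 37 °C under 5% CO2. HMEC primary cells grown in basal medium with growth kit; leukemia lines and murine BCR-ABL (WT, Bax/Bak DKO) cultured per earlier description. Positive controls: staurosporine 25 μM, gambogic acid 10 μM, a toxic quinoline. At least two biological replicates in technical triplicate; luminescence normalized to untreated controls; EC50 computed.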

B-ALL [5] = assay: Cytotoxicity against BCR-ABL p185-positive mouse B-ALL cells overexpressing human BCL-2 assessed as inhibition of cell viability after 24 hrs by AnnexinV-FITC/propidium iodide staining based flow cytometric analysis; assay type: functional
B-ALL [6] = assay: Cytotoxicity against BCR-ABL p185-positive human B-ALL cells harboring MCL-1 triple knock out mutant assessed as inhibition of cell viability after 24 hrs by AnnexinV-FITC/propidium iodide staining based flow cytometric analysis; assay type: functional
KOPN-8 [7] = assay: Induction of apoptosis in human KOPN8 cells assessed as increase in caspase 3/7 activity incubated for 24 hrs by caspase3/7 reagent based ApoTox-Glo triplex assay; assay type: functional, cell-based
How it was run: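 ApoTox-Glo Triplex assay in KOPN-8 or U2OS cells. Cells were incubated 12 h at 37 °C, then treated 24 h across 100–0.15 μM. Viability (GF-AFC, 400Ex/505Em) and cytotoxicity (bis-AAF-R110, 485Ex/520Em) were read after 30 min at 37 °C. Caspase-Glo 3/7 luminescence was then read after 0.5 h at room temperature. Values are mean ± SEM of three independent experiments.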

B-ALL [8] = assay: Cytotoxicity against BCR-ABL p185-positive mouse B-ALL cells overexpressing human BFL-1 assessed as inhibition of cell viability after 24 hrs by AnnexinV-FITC/propidium iodide staining based flow cytometric analysis; assay type: functional
U2OS = assay: Decrease in cell viability in human U2OS cells incubated for 24 hrs by GF-AFC reagent based ApoTox-Glo triplex assay; assay type: functional
How it was run: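 ApoTox-Glo Triplex: cells held 12 h at 37 °C, then treated 24 h (100−0.15 μM). Viability/cytotoxicity reagent added, shaken, 30 min at 37 °C; viability read as GF-AFC fluorescence at 400Ex/505Em. Caspase-Glo 3/7 then added, 0.5 h at room temperature, luminescence read. Mean ± SEM of three independent experiments.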

[9] = Protein binding in human plasma; assay type: ADME, cell-free; conditions: read-out: PPB (converted)
MCF7 [10] = assay: Upregulation of Trx level in human MCF7 after 3 to 6 hrs by Western blot analysis; assay type: functional, cell-based
How it was run: (§4)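 MCF-7 cells were exposed to compound for 3 or 6 h. Lysates were made in Tris-HCl pH 7.5 RIPA-type buffer with protease/phosphatase inhibitors and quantified by BCA. 30 μg protein per lane was run on 4–12% Bis-Tris SDS-PAGE in MES and transferred to nitrocellulose. Blots were probed for thioredoxin with tubulin as reference, detected with IR-dye secondaries (1:15 000) and scanned on an infrared imager.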

KOPN-8 [11] = assay: Induction of apoptosis in human KOPN8 cells assessed as early apoptotic cells at 10 uM after 24 hrs by Annexin V-FITC and propidium iodide staining based flow cytometry; assay type: functional, cell-based; how it was run: as §1
B-ALL [12] = assay: Cytotoxicity against BCR-ABL p185-positive mouse B-ALL cells transfected with empty vector assessed as inhibition of cell viability after 24 hrs by AnnexinV-FITC/propidium iodide staining based flow cytometric analysis; assay type: functional
Raji = assay: Antiproliferative activity against human Raji cells assessed as reduction in cell viability at 0.1 to 250 uM by CellTiter-Glo assay; assay type: functional, cell-based; how it was run: as §3
SUM149PT = assay: Antiproliferative activity against human SUM149 cells assessed as reduction in cell viability at 0.1 to 250 uM after 48 hrs by propidium iodide staining based fluorescence assay; assay type: functional; how it was run: as §2
KOPN-8 [13] = assay: Induction of mitochondrial membrane potential loss in human KOPN8 cells at 4 uM after 24 hrs by TMRM staining based flow cytometric analysis; assay type: functional, cell-based
How it was run: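 TMRM flow cytometry. KOPN-8 (4 × 10^4 or 5 × 10^5 per well) or MCF-7 (2 × 10^4 or 2 × 10^5 per well) were seeded 24 h, then treated 24–48 h. FCCP 10 μM was added 10 min before staining as positive control. Cells were stained with TMRM 100 nM for 0.5 h, then PBS-washed, resuspended in PBS with 1% FBS and analysed by flow cytometry; DAPI flagged compromised cells.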

KOPN-8 [14] = assay: Upregulation of Trx expression in human KOPN8 at 1 uM after 24 hrs by Western blot analysis; assay type: functional, cell-based
How it was run: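 Western blot of KOPN-8 or MCF-7 lysates, 30 μg protein per lane on 4–12% Bis-Tris SDS-PAGE and transferred to nitrocellulose. Blots were probed with an oxidative stress defense antibody cocktail (catalase, SOD1, Trx, smooth muscle actin) and tubulin, and detected with IR-dye secondaries on a LI-COR Odyssey.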

MCF7 [15] = assay: Upregulation of Trx level in human MCF7 at 1 uM after 3 to 6 hrs by Western blot analysis; assay type: functional, cell-based; how it was run: as §4
MCF7 [16] = assay: Antiproliferative activity against human MCF7 cells assessed as reduction in cell viability at 0.1 to 250 uM by CellTiter-Glo assay; assay type: functional, cell-based; how it was run: as §3
MDA-MB-231 [17] = assay: Antiproliferative activity against human MDA-MB-231 cells assessed as reduction in cell viability at 0.1 to 250 uM after 48 hrs by propidium iodide staining based fluorescence assay; assay type: functional; how it was run: as §2
B-ALL [18] = assay: Antiproliferative activity against mouse B-ALL cells harboring Bax/Bak double knockout mutant assessed as reduction in cell viability at 0.1 to 250 uM by CellTiter-Glo assay; assay type: functional, cell-based; how it was run: as §3

CC(=O)O[C@H]1/C2=C/[C@@H](C)C(=O)C[C@H]3[C@@H](/C=C(\C)C(=O)[C@H]2C[C@H]1C)C3(C)C
Activity (KOPN-8 [1]): Tde
Stability [2]: Stable
Stability [3]: Stable
inhibition (MDA-MB-231 [4]): Active
inhibition (UoC-B1): Active
IC50 (B-ALL [5]): 7.52 µM
IC50 (B-ALL [6]): 19.6 µM
Activity (KOPN-8 [7]): Dose-dependent effect
IC50 (B-ALL [8]): 4.26 µM
inhibition (U2OS): Dose-dependent effect
fraction unbound [9]: 0.16
Activity (MCF7 [10]): Dose-dependent effect
Activity (KOPN-8 [11]): inactive
IC50 (B-ALL [12]): 4.57 µM

CC1=C2CC(C)(C)/C=C/C(=O)/C(C)=C\C3=C[C@H](C)C[C@]3(O2)C1=O [JATROPHONE]
inhibition (Raji): Active
inhibition (SUM149PT): Active
Activity (KOPN-8 [13]): Active
Activity (KOPN-8 [14]): inactive
Activity (MCF7 [15]): Active
inhibition (MCF7 [16]): Active
inhibition (MDA-MB-231 [17]): Active
inhibition (B-ALL [18]): Active
